ChEMBL document CHEMBL1938323, “Phenolic substances from Phagnalon rupestre protect against 2,4,6-trinitrochlorobenzene-induced contact hypersensitivity” (2011)
Calls of active or inactive are those of the source. No cut-off for these calls is given here.

Columns and labels:
RAW264.7 [1] = test: Antiinflammatory activity in mouse RAW264.7 cells assessed as inhibition of LPS-induced MMP9 expression at 100 uM by Western blotting relative to control; type: functional
How it was run: (§1)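 RAW 264.7 cells were plated at 2×10^5 cells/mL and switched to DMEM with 0.5% FBS when subconfluent. They were pretreated 1 h with compound (25, 50, 100 μM) or PBS vehicle, then given LPS 1 μg/mL. Cells were lysed after 24 h. MMP-9 was measured by Western blot, normalized to β-actin, with % inhibition versus control. Three experiments.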

Mus musculus [2] = species on record: Mus musculus; test: Antihypersensitivity activity against TNCB-induced contact hypersensitivity in BALB/c mouse ear assessed as decrease IL4 levels at 0.5 mg/ear measured after 24 to 72 hrs by ELISA; type: functional, organism-based
How it was run: (§2)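 Acute CHS: female BALB/c mice challenged with 1% TNCB (10 μL/ear). Topical treatment at 30 min, 24 h and 48 h: compounds 0.5 mg/ear, dexamethasone 0.025 mg/ear. Ears collected at 24 and 72 h and homogenized. Cytokines measured by ELISA in triplicate and expressed as pg/mL. n ≥4 animals; Dunnett's test versus control.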

Mus musculus [3] = species on record: Mus musculus; test: Antihypersensitivity activity against TNCB-induced contact hypersensitivity in BALB/c mouse ear assessed as decrease IL2 levels at 0.5 mg/ear measured after 72 hrs by ELISA relative to 24 hrs; type: functional; how it was run: as §2
RAW264.7 [4] = test: Antiinflammatory activity in mouse RAW264.7 cells assessed as inhibition of LPS-induced MMP9 expression at 50 uM by Western blotting relative to control; type: functional; how it was run: as §1
Mus musculus [5] = species on record: Mus musculus; test: Antihypersensitivity activity against TNCB-induced contact hypersensitivity in BALB/c mouse ear assessed as decrease IL1-beta levels at 0.5 mg/ear measured at 24 hrs by ELISA relative to control; type: functional; how it was run: as §2
RAW264.7 [6] = test: Antiinflammatory activity in mouse RAW264.7 cells assessed as inhibition of LPS-induced MMP9 expression at 25 uM by Western blotting relative to control; type: functional; how it was run: as §1
RAW264.7 [7] = test: Antiinflammatory activity in mouse RAW264.7 cells assessed as inhibition of LPS-induced MMP9 expression by Western blotting; type: functional, cell-based; how it was run: as §1
Mus musculus [8] = species on record: Mus musculus; test: Antihypersensitivity activity against TNCB-induced contact hypersensitivity in BALB/c mouse ear assessed as decrease IL1-beta levels at 0.5 mg/ear measured at 72 hrs by ELISA relative to control; type: functional; how it was run: as §2
Mus musculus [9] = test: Antihypersensitivity against TNCB-induced contact hypersensitivity in BALB/c mouse ear assessed as inhibition of edema at 0.5 mg/ear applied tropically after 30 mins, 24 hrs and 48 hrs of TNCB challenge measured after 72 hrs relative to control; type: functional
How it was run: (§3)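 Female BALB/c mice (7–9 weeks) challenged on each ear with 10 μL 1% TNCB in acetone six days after sensitization. Compounds given at 0.5 mg/ear in EtOH–H2O 8:2 at 30 min, 24 h and 48 h. Ear thickness measured by micrometer at 24 and 72 h. Edema is inflamed minus naive thickness; inhibition versus control. Dunnett's test.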

Mus musculus [10] = test: Antihypersensitivity against TNCB-induced contact hypersensitivity in BALB/c mouse ear assessed as inhibition of edema at 0.5 mg/ear applied […] after 30 mins, 24 hrs and 48 hrs of TNCB challenge measured after 24 hrs relative to control; type: functional; how it was run: as §3
Mus musculus [11] = species on record: Mus musculus; test: Antihypersensitivity activity against TNCB-induced acute contact hypersensitivity in BALB/c mouse ear assessed as inhibition of neutrophil infiltration by measuring MPO activity at 0.5 mg/ear measured after 72 hrs relative to control; type: functional
How it was run: (§4)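 Female BALB/c mice were challenged on both ears with 10 μL 1% TNCB in acetone. Test compounds (0.5 mg/ear in EtOH–H2O 8:2) or dexamethasone (0.025 mg/ear in acetone) were applied topically at 30 min, 24 h and 48 h. Ear tissue was taken at 24 or 72 h and homogenized in phosphate buffer with 0.5% HTAB. MPO was read by TMB/H2O2, 3 min at 37 °C, A630. n ≥5 ear samples.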

Mus musculus [12] = test: Antihypersensitivity activity against TNCB-induced atopic dermatitis in BALB/c mouse ear assessed as inhibition of ear thickness at 0.5 mg/ear applied topically three times per week 30 min TNCB post challenge measured on day 11 onwards; type: functional
How it was run: (§5)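 BALB/c mice sensitized with 10 μL 0.3% TNCB in acetone on both inner ears at day −7, then re-challenged at the same site three times per week over days 0–21. Ear thickness measured by digital micrometer. Edema is the difference between naive and inflamed ear thickness. Inhibition calculated relative to the control group.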

Mus musculus [13] = species on record: Mus musculus; test: Antihypersensitivity activity against TNCB-induced contact hypersensitivity in BALB/c mouse ear assessed as decrease TNFalpha levels at 0.5 mg/ear measured at 24 hrs by ELISA relative to control; type: functional; how it was run: as §2
Mus musculus [14] = species on record: Mus musculus; test: Antihypersensitivity activity against TNCB-induced contact hypersensitivity in BALB/c mouse ear assessed as decreased COX2 expression at 0.5 mg/ear after at 72 hrs by Western blotting relative to control; type: functional
Mus musculus [15] = species on record: Mus musculus; test: Antihypersensitivity activity against TNCB-induced contact hypersensitivity in BALB/c mouse ear assessed as inhibition of MMP9 production at 0.5 mg/ear measured at 24 hrs by Western blot analysis relative to control; type: functional
Mus musculus [16] = species on record: Mus musculus; test: Antihypersensitivity activity against TNCB-induced contact hypersensitivity in BALB/c mouse ear assessed as decreased COX2 expression at 0.5 mg/ear after at 24 hrs by Western blotting relative to control; type: functional
[17] = Inhibition of NF-kappaB activation
Mus musculus [18] = species on record: Mus musculus; test: Antihypersensitivity activity against TNCB-induced acute contact hypersensitivity in BALB/c mouse ear assessed as inhibition of neutrophil infiltration by measuring MPO activity at 0.5 mg/ear measured after 24 hrs relative to control; type: functional; how it was run: as §4
Mus musculus [19] = test: Antihypersensitivity activity against TNCB-induced atopic dermatitis in BALB/c mouse ear assessed as inhibition of ear thickness at 0.5 mg/ear applied topically three times per week 30 min TNCB post challenge measured on day 7 onwards; type: functional; how it was run: as §5
Mus musculus [20] = species on record: Mus musculus; test: Antihypersensitivity activity against TNCB-induced acute contact hypersensitivity in BALB/c mouse ear assessed as inhibition of neutrophil infiltration by measuring MPO activity at 0.5 mg/ear measured after 22 days of repeated application of TNCB relative to control; type: functional
How it was run: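 Repeated-challenge protocol in BALB/c mice: sensitized with 10 μL 0.3% TNCB in acetone on both inner ears at day −7, then 0.3% TNCB three times weekly over days 0–21. Ears were excised on day 22 and homogenized in 0.5% HTAB phosphate buffer. MPO was read by TMB/H2O2, 3 min at 37 °C, A630. n ≥5 ear samples.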

Mus musculus [21] = species on record: Mus musculus; test: Antihypersensitivity activity against TNCB-induced contact hypersensitivity in BALB/c mouse ear assessed as inhibition of MMP9 production at 0.025 mg/ear measured at 24 hrs by ELISA relative to control
Mus musculus [22] = species on record: Mus musculus; test: Antihypersensitivity activity against TNCB-induced acute contact hypersensitivity in BALB/c mouse ear assessed as inhibition of neutrophil infiltration by measuring MPO activity at 0.025 mg/ear measured after 24 to 72 hrs relative to control; type: functional; how it was run: as §4
Mus musculus [23] = test: Antihypersensitivity against TNCB-induced contact hypersensitivity in BALB/c mouse ear assessed as inhibition of edema at 0.025 mg/ear applied […] after 30 mins, 24 hrs and 48 hrs of TNCB challenge measured after 24 hrs relative to control; type: functional
How it was run: (§6)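 Female BALB/c mice, 7–9 weeks old, were challenged with 10 μL 1% TNCB in acetone per ear. Dexamethasone (20 μL, in acetone) was applied topically to both ears at 30 min, 24 h and 48 h after challenge. Thickness was taken by digital micrometer at 24 h or 72 h; edema is inflamed minus naive ear, with inhibition relative to control. Reported as mean ± SEM, ≥6 animals, Dunnett's test.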

Mus musculus [24] = species on record: Mus musculus; test: Antihypersensitivity activity against TNCB-induced contact hypersensitivity in BALB/c mouse ear assessed as decreased COX2 expression at 0.025 mg/ear after at 24 hrs by Western blotting relative to control; type: functional
Mus musculus [25] = species on record: Mus musculus; test: Antihypersensitivity activity against TNCB-induced contact hypersensitivity in BALB/c mouse ear assessed as decrease cytokines levels at 0.025 mg/ear measured at 24 hrs by ELISA relative to control; type: functional; how it was run: as §2
Mus musculus [26] = test: Antihypersensitivity activity against TNCB-induced atopic dermatitis in BALB/c mouse ear assessed as inhibition of ear thickness at 0.025 mg/ear applied topically three times per week 30 min TNCB post challenge measured up to 25 days; type: functional, organism-based; conditions: in the assay text read “up to 21 days” for “up to 25 days”; how it was run: as §5
Mus musculus [27] = species on record: Mus musculus; test: Antihypersensitivity activity against TNCB-induced contact hypersensitivity in BALB/c mouse ear assessed as inhibition of MMP9 production at 0.025 mg/ear measured at 72 hrs by Western blot analysis relative to control; type: functional
Mus musculus [28] = species on record: Mus musculus; test: Antihypersensitivity activity against TNCB-induced contact hypersensitivity in BALB/c mouse ear assessed as decreased COX2 expression at 0.025 mg/ear after at 72 hrs by Western blotting relative to control; type: functional
Mus musculus [29] = test: Antihypersensitivity against TNCB-induced contact hypersensitivity in BALB/c mouse ear assessed as inhibition of edema at 0.025 mg/ear applied […] after 30 mins, 24 hrs and 48 hrs of TNCB challenge measured after 72 hrs relative to control; type: functional; how it was run: as §6
Mus musculus [30] = species on record: Mus musculus; test: Antihypersensitivity activity against TNCB-induced acute contact hypersensitivity in BALB/c mouse ear assessed as inhibition of neutrophil infiltration by measuring MPO activity at 0.025 mg/ear measured after 22 days of repeated application of TNCB relative to control; type: functional
How it was run: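 Female BALB/c mice were sensitized with 10 μL 0.3% TNCB in acetone on both inner ear surfaces, then painted with 0.3% TNCB three times weekly through days 0–21. On day 22 ears were homogenized in 50 mM PBS with 0.5% HTAB. Supernatant was read with H2O2 and tetramethylbenzidine, 3 min at 37 °C, acid-stopped, A630. Reported as mean ± SEM of ≥5 ear samples.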

SMILES	inhibition at 100 µM (RAW264.7 [1]) [%]	inhibition (Mus musculus [2])	fold change (FC) (Mus musculus [3])	inhibition at 50 µM (RAW264.7 [4]) [%]	inhibition (INH) (Mus musculus [5]) [%]	inhibition at 25 µM (RAW264.7 [6]) [%]	inhibition (RAW264.7 [7])	inhibition (INH) (Mus musculus [8]) [%]	inhibition (INH) (Mus musculus [10]) [%]	inhibition (INH) (Mus musculus [13]) [%]	inhibition (INH) (Mus musculus [14]) [%]	inhibition (INH) (Mus musculus [15]) [%]	inhibition (INH) (Mus musculus [16]) [%]	other results
CC(C)=CCc1cc(O)ccc1O[C@@H]1O[C@H](CO)[C@@H](O)[C@H](O)[C@H]1O	86	inactive	2	72	>50	10	Dose-dependent effect	60	53	–	–	–	–	inhibition (INH) (Mus musculus [9]): 50%; inhibition (INH) (Mus musculus [11]): 43%; inhibition (INH) (Mus musculus [12]): 30%
COC(=O)[C@]1(O)C[C@@H](OC(=O)/C=C/c2ccc(O)c(O)c2)[C@@H](O)[C@H](OC(=O)/C=C/c2ccc(O)c(O)c2)C1	90	inactive	2	85	>50	26	Dose-dependent effect	60	45	39	29	41	49	–
O=C(/C=C/c1ccc(O)c(O)c1)O[C@@H]1C[C@](O)(C(=O)O)C[C@@H](OC(=O)/C=C/c2ccc(O)c(O)c2)[C@H]1O (relative stereo)	97	inactive	2	42	>50	20	Dose-dependent effect	–	50	53	20	66	44	inhibition [17]: Active; inhibition (INH) (Mus musculus [18]): 20%; inhibition (INH) (Mus musculus [19]): > 40%; inhibition (INH) (Mus musculus [20]): 44%
C[C@@H]1C[C@H]2[C@@H]3CCC4=CC(=O)C=C[C@]4(C)[C@@]3(F)[C@@H](O)C[C@]2(C)[C@@]1(O)C(=O)CO [DEXAMETHASONE]	–	–	–	–	–	–	–	–	–	–	–	–	–	inhibition (INH) (Mus musculus [21]): 81%; inhibition (INH) (Mus musculus [22]): 65%; inhibition (INH) (Mus musculus [23]): 78%; inhibition (INH) (Mus musculus [24]): 48%; inhibition (INH) (Mus musculus [25]): 50%; inhibition (Mus musculus [26]): Active; inhibition (INH) (Mus musculus [27]): 69%; inhibition (INH) (Mus musculus [28]): 43%; inhibition (INH) (Mus musculus [29]): 83%; inhibition (INH) (Mus musculus [30]): 78%
O=C(O[C@@H]1Cc2c(O)cc(O)cc2O[C@@H]1c1cc(O)c(O)c(O)c1)c1cc(O)c(O)c(O)c1 [EPIGALOCATECHIN GALLATE]	90	–	–	75	–	70	–	–	–	–	–	–	–	–
